# Experimental data reported in ChEMBL document CHEMBL3297703, “Novel quinuclidinyl heteroarylcarbamate derivatives as muscarinic receptor antagonists” (Bioorg Med Chem, 2014).
# pKi: −log10 of the molar value. The source made the active and inactive calls. No cut-off for these calls is given here.
# What was measured:
# [1] = tested on: Rattus norvegicus; assay: Bronchodilatory effect in it dosed Sprague-Dawley rat assessed as inhibition of CCh-induced bronchoconstriction after 24 hrs; assay type: functional; conditions: read-out: ID50 (the source's name)
# Outline: (§1)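 Anaesthetised, cannulated male Sprague-Dawley rats dosed once intratracheally; 24 h later CCh (30 μg/kg) given, with bronchoconstriction (airway pressure via transducer) and salivation (net weight gain of cotton balls in oral cavity) recorded together in the same animal.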
# [2] = tested on: Rattus norvegicus; assay: Bronchodilatory effect in it dosed Sprague-Dawley rat assessed as inhibition of CCh-induced bronchoconstriction at 15 mins to 1 hr; assay type: functional, organism-based
# [3] = molecular target: T1, Muscarinic acetylcholine receptor M1 (Rattus norvegicus, UniProt P08482); assay: Displacement of [3H]-NMS from Sprague-Dawley rat muscarinic M1 receptor in cortex membrane; assay type: cell membranes
# T1 sequence (P08482 whole entry): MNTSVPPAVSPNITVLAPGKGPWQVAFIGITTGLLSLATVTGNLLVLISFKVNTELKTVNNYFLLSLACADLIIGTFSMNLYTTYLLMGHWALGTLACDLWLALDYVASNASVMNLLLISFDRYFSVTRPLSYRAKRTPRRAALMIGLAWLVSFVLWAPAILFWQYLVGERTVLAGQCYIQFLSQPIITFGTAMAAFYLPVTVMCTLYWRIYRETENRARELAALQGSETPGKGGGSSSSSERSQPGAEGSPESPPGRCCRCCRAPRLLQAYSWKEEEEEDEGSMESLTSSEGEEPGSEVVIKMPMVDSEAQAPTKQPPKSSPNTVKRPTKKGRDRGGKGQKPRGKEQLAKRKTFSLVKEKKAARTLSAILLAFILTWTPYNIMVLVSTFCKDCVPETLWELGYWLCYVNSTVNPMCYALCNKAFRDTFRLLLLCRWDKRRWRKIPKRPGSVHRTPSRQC
# [4] = molecular target: T2, Muscarinic acetylcholine receptor M2 (Rattus norvegicus, UniProt P10980); assay: Displacement of [3H]-NMS from Sprague-Dawley rat muscarinic M2 receptor in heart
# T2 sequence (P10980 whole entry): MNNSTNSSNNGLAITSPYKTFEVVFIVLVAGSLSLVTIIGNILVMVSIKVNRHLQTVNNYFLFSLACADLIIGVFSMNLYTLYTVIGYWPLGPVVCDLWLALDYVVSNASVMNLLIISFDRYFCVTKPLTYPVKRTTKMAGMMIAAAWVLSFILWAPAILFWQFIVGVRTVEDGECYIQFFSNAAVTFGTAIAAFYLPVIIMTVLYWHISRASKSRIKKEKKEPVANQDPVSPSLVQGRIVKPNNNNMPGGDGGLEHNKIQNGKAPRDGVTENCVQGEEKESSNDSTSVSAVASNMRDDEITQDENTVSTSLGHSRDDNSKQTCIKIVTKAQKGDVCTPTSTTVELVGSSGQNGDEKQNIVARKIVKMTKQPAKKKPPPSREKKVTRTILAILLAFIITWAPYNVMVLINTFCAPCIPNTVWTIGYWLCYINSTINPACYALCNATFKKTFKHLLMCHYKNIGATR
# [5] = molecular target: Muscarinic acetylcholine receptor M3 (Rattus norvegicus, UniProt P08483); assay: Displacement of [3H]-NMS from Sprague-Dawley rat muscarinic M3 receptor in submandibular gland
# Chain of Muscarinic acetylcholine receptor M3 (P08483 whole entry): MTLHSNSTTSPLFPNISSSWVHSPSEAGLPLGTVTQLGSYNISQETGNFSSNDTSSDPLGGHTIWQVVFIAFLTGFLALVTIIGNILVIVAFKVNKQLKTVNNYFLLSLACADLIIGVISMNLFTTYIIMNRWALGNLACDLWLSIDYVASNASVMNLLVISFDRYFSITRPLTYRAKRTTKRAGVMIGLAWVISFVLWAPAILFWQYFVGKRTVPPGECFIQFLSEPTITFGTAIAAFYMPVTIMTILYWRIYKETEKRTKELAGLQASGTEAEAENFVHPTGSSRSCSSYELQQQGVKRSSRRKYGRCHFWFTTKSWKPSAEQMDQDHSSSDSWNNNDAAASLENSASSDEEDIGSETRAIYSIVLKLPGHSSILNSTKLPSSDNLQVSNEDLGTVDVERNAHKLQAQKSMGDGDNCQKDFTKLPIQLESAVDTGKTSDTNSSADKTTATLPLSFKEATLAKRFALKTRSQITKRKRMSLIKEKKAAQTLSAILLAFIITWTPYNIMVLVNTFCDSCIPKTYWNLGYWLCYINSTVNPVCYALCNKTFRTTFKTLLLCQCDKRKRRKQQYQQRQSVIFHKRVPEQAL
# [6] = tested on: Rattus norvegicus; assay: Bronchodilatory effect in Sprague-Dawley rat assessed as inhibition of CCh-induced bronchoconstriction at 0.5 ug/kg, it after 0.25 hrs; assay type: functional
# Outline: (§2)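 Male Sprague-Dawley rats (250–400 g) anaesthetised with pentobarbital sodium (50 mg/kg i.p.), tracheally cannulated, given pancuronium bromide 0.2 mg/kg i.v. Compound given intratracheally at 0.5 μg/kg; CCh 30 μg/kg challenge at 0.25, 0.5, 2 or 24 h post-dose; airway pressure by pressure transducer. Inhibition expressed as mean percentage of control value, n = 3.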
# [7] = tested on: Rattus norvegicus; assay: Bronchodilatory effect in Sprague-Dawley rat assessed as inhibition of CCh-induced bronchoconstriction at 0.5 ug/kg, it after 0.5 hrs; assay type: functional; outline: as §2
# [8] = tested on: Rattus norvegicus; assay: Bronchodilatory effect in Sprague-Dawley rat assessed as inhibition of CCh-induced bronchoconstriction at 0.5 ug/kg, it after 2 hrs; assay type: functional; outline: as §2
# [9] = tested on: Rattus norvegicus; assay: Bronchodilatory effect in Sprague-Dawley rat assessed as inhibition of CCh-induced bronchoconstriction at 0.5 ug/kg, it after 24 hrs; assay type: functional; outline: as §2
# [10] = species on record: Rattus norvegicus; assay: Ratio of ID50 for effect on CCh-induced salivation in Sprague-Dawley rat to ID50 for inhibition of CCh-induced bronchoconstriction Sprague-Dawley rat
# [11] = species on record: Rattus norvegicus; assay: Effect on CCh-induced salivation in Sprague-Dawley rat after 24 hrs; assay type: ADME, organism-based; conditions: in vivo; outline: as §1
# [12] = molecular target: Muscarinic acetylcholine receptor M3 (Rattus norvegicus) (UniProt P08483); assay: Displacement of [3H]-NMS from Sprague-Dawley rat muscarinic M3 receptor in submandibular gland measured after single/double washout
# Chain of Muscarinic acetylcholine receptor M3 (Rattus norvegicus) (P08483 whole entry, looked up): as the sequence (P08483 whole entry) above
# [13] = tested on: Lung; assay: Drug uptake in it dosed Sprague-Dawley rat lung after 24 hrs; assay type: ADME, organism-based; conditions: in vivo, inhaled_or_intranasal
# [14] = Drug uptake in it dosed Sprague-Dawley rat submandibular gland after 24 hrs; assay type: ADME, organism-based; conditions: in vivo
Structure (SMILES),pKi [3],pKi [4],pKi [5],other results
C[N+]1(C)CCC(OC(=O)C(O)(c2ccccc2)C2CCCC2)C1.[Br-] (stereo not drawn) [GLYCOPYRRONIUM BROMIDE],–,–,–,ED50 [1]: 3.4 µg/kg; inhibition [2]: Active
C[N+]12CCC(OC(=O)Nc3ncsc3-c3cccc(C(F)(F)F)c3)(CC1)CC2,8.64,7.85,8.74,–
O=C(Nc1ccsc1-c1ccccc1)O[C@@H]1CN2CCC1CC2,8.34,7.89,8.40,–
O=C(Nc1ncsc1-c1ccccc1)O[C@H]1CN2CCC1CC2,9.12,8.72,9.03,–
C[N+]12CCC(OC(=O)Nc3ncsc3-c3cccc(Cl)c3)(CC1)CC2 [listing 1 of 2 here],10.39,10.28,10.31,inhibition in vivo at 0.0005 mg/kg [6]: 67%; inhibition in vivo at 0.0005 mg/kg [7]: 67%; inhibition in vivo at 0.0005 mg/kg [8]: 84%; inhibition in vivo at 0.0005 mg/kg [9]: 82%
O=C(O[C@H]1C[N+]2(CCCOc3ccccc3)CCC1CC2)C(O)(c1cccs1)c1cccs1.[Br-] [ACLIDINIUM BROMIDE],–,–,–,ED50 [1]: 0.4 µg/kg; Ratio [10]: 24; ID50 [11]: 9.4 µg/kg
CC(C)[N+]1(C)C2CCC1CC(OC(=O)C(CO)c1ccccc1)C2 (stereo not drawn),–,–,–,inhibition in vivo at 0.0005 mg/kg [6]: 70%; inhibition in vivo at 0.0005 mg/kg [7]: 85%; inhibition in vivo at 0.0005 mg/kg [8]: 83%; inhibition in vivo at 0.0005 mg/kg [9]: 15%; inhibition [12]: inactive
O=C(Nc1ncoc1-c1ccccc1)O[C@H]1CN2CCC1CC2,8.06,7.23,8.01,–
O=C(Nc1ccccc1-c1ccccc1)OC12CCN(CC1)CC2,9.49,8.42,9.85,–
C[N+]12CCC(OC(=O)Nc3ncsc3-c3ccc(F)cc3)(CC1)CC2,10.14,9.68,10.00,–
O=C(Nc1scnc1-c1ccccc1)O[C@H]1CN2CCC1CC2,8.06,7.41,7.92,–
O=C(Nc1sccc1-c1ccccc1)OC12CCN(CC1)CC2,9.48,8.85,9.92,–
C[N+]12CCC(OC(=O)Nc3ncsc3-c3ccccc3)(CC1)CC2,10.26,9.92,10.19,inhibition in vivo at 0.0005 mg/kg [9]: 61%
C[N+]12CCC(OC(=O)Nc3ncsc3-c3cc(Cl)cc(Cl)c3)(CC1)CC2,9.92,9.19,9.92,–
C[N+]12CCC(OC(=O)Nc3ncsc3-c3cccc(Cl)c3)(CC1)CC2.[Br-],–,–,–,ED50 [1]: 0.08 µg/kg; Ratio [10]: 53; ID50 [11]: 4.2 µg/kg; Drug uptake [13]: Active; Drug uptake [14]: Active
O=C(Nc1ccsc1-c1ccccc1)OC12CCN(CC1)CC2,10.02,9.34,10.25,–
C[N+]12CCC(OC(=O)Nc3ncsc3-c3cccc(Cl)c3)(CC1)CC2 [listing 2 of 2 here],–,–,–,inhibition [12]: inactive; inhibition [2]: Active
O=C(Nc1cscc1-c1ccccc1)OC12CCN(CC1)CC2,9.29,8.44,9.68,–
C[N+]12CCC(CC1)[C@@H](OC(=O)Nc1ncsc1-c1cccc(Cl)c1)C2,9.51,8.92,9.60,inhibition in vivo at 0.0005 mg/kg [6]: 64%; inhibition in vivo at 0.0005 mg/kg [7]: 64%; inhibition in vivo at 0.0005 mg/kg [8]: 50%
O=C(Nc1ccsc1-c1ccccc1)O[C@H]1CN2CCC1CC2,9.72,9.09,9.72,–
O=C(Nc1ncsc1-c1ccccc1)OC12CCN(CC1)CC2,9.41,9.10,–,–
C[N+]1(C)[C@@H]2C[C@@H](OC(=O)C(O)(c3cccs3)c3cccs3)C[C@H]1[C@@H]1O[C@@H]12.O.[Br-] [TIOTROPIUM BROMIDE],9.80,9.82,9.52,inhibition in vivo at 0.0005 mg/kg [6]: 44%; inhibition in vivo at 0.0005 mg/kg [7]: 59%; inhibition in vivo at 0.0005 mg/kg [8]: 83%; inhibition in vivo at 0.0005 mg/kg [9]: 78%; ED50 [1]: 0.12 µg/kg; Ratio [10]: 16; ID50 [11]: 1.9 µg/kg; inhibition [12]: Active; Drug uptake [13]: Active; Drug uptake [14]: Active
C[N+]12CCC(CC1)[C@@H](OC(=O)Nc1ncsc1-c1ccccc1)C2,9.43,8.92,9.43,inhibition in vivo at 0.0005 mg/kg [6]: 74%; inhibition in vivo at 0.0005 mg/kg [7]: 62%; inhibition in vivo at 0.0005 mg/kg [8]: 54%; inhibition in vivo at 0.0005 mg/kg [9]: 14%
C[N+]12CCC(OC(=O)Nc3ccsc3-c3ccccc3)(CC1)CC2,10.70,10.57,10.70,inhibition in vivo at 0.0005 mg/kg [6]: 42%; inhibition in vivo at 0.0005 mg/kg [7]: 78%; inhibition in vivo at 0.0005 mg/kg [8]: 86%
